The conditions of data set [1]: cited from earlier work.
The conditions of data set [2]: cited from earlier work. This is another data set of the same source.
Data set [3] can be described thus: Steady-state pharmacokinetics of lazertinib with. The conditions noted are these: for CD15, arithmetic mean: 240 mg once daily; for DNAUCss, arithmetic mean / DNCmax,ss, arithmetic mean / DNCD15, arithmetic mean: 40–320 mg once daily; for DNAUCss, arithmetic mean / DNCmax,ss, arithmetic mean: steady state. It counts as in vivo, human. Summed up: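 NSCLC patients dosed once daily, fasting, in 21-day cycles. AUCss and Cmax,ss came from non-compartmental analysis using actual sampling times over the dosing interval after the 22nd dose (cycle 2 day 1). CD15 is the trough before the 15th dose. Groups were compared using dose-normalized values within the dose-proportional range, plus raw values at 240 mg. Analysis was ANOVA on log-transformed values with group as fixed effect; geometric mean ratios with 90% CI.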

For data set [4] the following is noted: once-daily administration; cited from earlier work.
The conditions of data set [5]: cited from earlier work. This is another data set of the same source.
The test system of data set [6] is cytochrome P450 (CYP) 3A4. The following applies: in vitro study; cited from earlier work.
The conditions of data set [7]: healthy subjects; cited from earlier work.
The mark [8] stands for this setting: co-administered with ranitidine (an H2RA).
[9] abbreviates: co-administered with omeprazole or ranitidine.

In brackets after ≈: the same amount, converted by molar mass. Like-named read-outs stand apart in the source and are kept apart here.

On to `O=C(c1ccc(F)c(F)c1Nc1ccc(I)cc1F)N1CC(O)([C@@H]2CCCCN2)C1` [cobimetinib], for which the “Effect of rabeprazole on exposure” value in data set [1] (fed and fasted conditions) is “did not result in a statistically significant effect”. The Fold less solubility in data set [2] (pH 6.4 compared to pH 1.9) is given as 100 fold.

On to `Cc1ccc(C(=O)Nc2ccc(CN3CCN(C)CC3)c(C(F)(F)F)c2)cc1C#Cc1cnc2cccnn12` [ponatinib], for which, in data set [1], the “Effect of lansoprazole on exposure” value is “did not have a clinically significant effect”.

As to `COC(=O)c1ccc2c(c1)NC(=O)/C2=C(\Nc1ccc(N(C)C(=O)CN2CCN(C)CC2)cc1)c1ccccc1` [nintedanib], the “Effect of PPI or H2RA on exposure” value in data set [1] is given as “neither PPI nor H2RA affected”. Besides, in data set [2], the pH-dependent solubility profile result is given as “increased solubility at acidic pH < 3”.

As for `COc1cc2ncnc(Nc3ccc(F)c(Cl)c3)c2cc1OCCCN1CCOCC1` [gefitinib], in data set [1] (setting [8]), the “AUC decreased to” value is on record as 45% and the “Cmax decreased to” value is 70%.

Regarding `C#Cc1cccc(Nc2ncnc3cc(OCCOC)c(OCCOC)cc23)c1` [erlotinib], in data set [1] (setting [9]), the “AUC decreased by” value is reported as 30–45% and the “Cmax decreased by” value is given as 50–60%.

In the case of `C=CC(=O)Nc1cc(Nc2nccc(-n3cc(CN(C)C)c(-c4ccccc4)n3)n2)c(OC)cc1N1CCOCC1` [lazertinib, Lazertinib], in data set [3] (ARA group versus non-ARA group), the “Reduction of exposure by ARAs at the steady state” value is “approximately 10%”. Also, the “Effect of co-administered ARAs on the steady state pharmacokinetics” value in data set [3] (ARA group versus non-ARA group, all p values > 0.05) was “did not significantly affect”. The “CD15, arithmetic mean” value in data set [3] (ARA group, trough day 15 of cycle 1, n=10) is reported as 159.01 (62.4%) ng/mL; in data set [3] (Non-ARA group, trough day 15 of cycle 1, n=115), 175.70 (59.4%) ng/mL. Moreover, the “DNAUCss, arithmetic mean” value is 25.51 (59.9%) h·ng/mL/mg in data set [3] (ARA group, n=19) and 27.61 (42.9%) h·ng/mL/mg in data set [3] (Non-ARA group, n=105). The “DNCmax,ss, arithmetic mean” value is listed as 1.97 (50.1%) ng/mL/mg in data set [3] (ARA group, n=19) and 2.14 (44.3%) ng/mL/mg in data set [3] (Non-ARA group, n=105). Besides, the “DNCD15, arithmetic mean” value in data set [3] (ARA group, trough day 15 of cycle 1, n=23) is listed as 0.66 (62.1%) ng/mL/mg; in data set [3] (Non-ARA group, trough day 15 of cycle 1, n=203), 0.72 (63.4%) ng/mL/mg. Moreover, the “Time to reach steady state” value in data set [4] is reported as no more than 15 days. Moreover, the “Solubility in aqueous media” value in data set [5] (between pH 5.0 and 6.0) is recorded as “solubility decreasing”; in data set [5] (pH 1.2–4.0), “soluble”; in data set [5] (pH 7.0–8.0) it was “practically insoluble”. The Metabolizing enzyme entry in data set [6] is listed as “predominantly metabolized by cytochrome P450 (CYP) 3A4”. Moreover, the “Effect of a high-fat meal on the pharmacokinetics” value in data set [7] was “did not significantly affect”.

On to `C[C@@H](Oc1cc(-c2cnn(C3CCNCC3)c2)cnc1N)c1c(Cl)ccc(F)c1Cl` [crizotinib], for which, in data set [1], the “Effect of esomeprazole on pharmacokinetics” value is “no clinically significant effect”. In addition, the results for the Solubility in data set [2] (pH 1.6) and in data set [2] (pH 7.7) were greater than 10000 µg/mL and 100 µg/mL (≈ 0.222 mM), respectively.

The values are drawn from paper PMC9464755 (Advances in Therapy, 2022).
